Screens (PubChem)
In the library only some 3% were active in any assay of this set; here they are far more common.
HSF1 activator – increases HSF-1 driven luciferase reporter signal | NIH3T3-HGL HSF-1 luciferase reporter, MG132, 8 h; 100% = twice DMSO control signal | 300,000 compounds, 1.7% hits | activation, % at 9 µM;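 active = mean replicate activation of at least 50% with a set share of replicates each reaching 50%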
CaV13 ICDI inh – Disruptors of the CACNA1D IQ motif to Ca2+-dependent inactivation inhibitor domain association, primary screening, Förster resonance energy transfer in intact living …; 340,000 compounds, 0.098% hits; AID 743397; HEK cells, CFP/YFP FRET ICDI-IQ, plate reader, 10 min; percent FRET-ratio fall versus neutral wells; inhibition, % at 12.3 µM;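 active = mean replicate inhibition of at least 30% and at least 1% of replicates passing that level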
PvdQ inh – blocks Pseudomonas aeruginosa PvdQ acylase activity; purified PvdQ acylase, fluorescence plate reader; inhibition, % at 10 µM; 340,000 compounds, 0.063% hits; in the data active = inhibition above about 30%, passing the limit was not always enough
PfHsp90 set2 – reduces growth (ATP signal) of yeast expressing P. falciparum Hsp90; inhibition, % at 9.4 µM; 310,000 compounds, 0.32% hits; S. cerevisiae expressing PfHsp90, BacTiter-Glo ATP, 48 h; yeast lacking PDR1 and PDR3 efflux regulators; AID 504621;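 active = every replicate shows inhibition above about 80%, whatever the replicate mean, limit read from the data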
Glyco luc inh – blocks N-linked glycosylation in D54 reporter cells; D54 ERlucT glycosylation luciferase reporter, 24 h; percent of 100 nM tunicamycin response; reporter increase, % at 12.5 µM; 360,000 compounds, 0.23% hits;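 active = mean luciferase reporter signal, scaled so untreated is 0 and the glycosylation-blocking control 100, at or above a set limit in every replicate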;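 also: luciferase carries N-glycosylation sites so blocking glycosylation raises the light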
T cruzi repl – blocks replication of Trypanosoma cruzi; 300,000 compounds, 1.4% hits; AID 1885; inhibition, % (no concentration beside the values); T. cruzi beta-gal in NIH3T3, luminescence, 90 h;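 active = mean inhibition across valid replicates above about 55%, limit read from the data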;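 also: signal also drops with host cell toxicity which is not excluded here; higher percent means less beta-gal luminescence so fewer parasites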
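Material: NIH/3T3 host cells with β-galactosidase reporter T. cruzi; Input: 5,000 host fibroblasts per well; Medium: DMEM, 2% fetal bovine serum; Compound: 50 nL DMSO compound solution per well; Schedule: 3 h host attachment, then at least 90 h co-culture; Detection: luminescent β-galactosidase signal after 60 min lysis.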
Hits are given with their value; n = inactive; x = no result given.

SMILES	HSF1 activator	CaV13 ICDI inh	PvdQ inh	PfHsp90 set2	Glyco luc inh	T cruzi repl
COc1cc(C(CCN2CCOCC2)c2c(OC)cc(OC)c3c(-c4ccccc4)cc(=O)oc23)cc(OC)c1OC (stereo not given)	x	n	n	n	n	x
COc1ccc(-n2ncc3c(NCc4cccs4)ncnc32)cc1	n	n	n	n	n	n
Nc1nc(Br)c2c(F)cccc2c1-c1ccc(Cl)cc1	149	n	n	n	n	n
Cc1ccc(-c2nnc(Cc3ccc(Cl)cc3)o2)cc1	n	n	n	n	n	n
Cc1ccsc1/C=N/NC(=O)Nc1ccccc1	57.5	n	n	n	n	n
CC(=O)NCCNC(=O)c1ccc(CSc2ccc(Cl)cc2)cc1	68.0	n	n	n	n	n
CCCn1c(=N)c(S(=O)(=O)c2ccccc2)cc2c(=O)n3ccccc3nc21	n	129.5	n	n	n	n
C[C@@H]1CN([C@H](C)CO)C(=O)CCCn2nncc2CO[C@H]1CN(C)S(=O)(=O)c1ccc(Oc2ccccc2)cc1	x	n	x	x	n	x
CC1CCN(c2ccc(NC(=O)c3ccc(Br)o3)cc2)CC1	53	n	n	n	n	n
Cc1ccc(S(=O)(=O)N(CC(=O)N2CCC(C)CC2)c2ccccc2)cc1	n	n	37	n	n	n
Cc1ccc(C(=O)c2ccccc2C(=O)OCC(=O)NCCc2ccc(Cl)cc2Cl)cc1	54	n	n	n	n	n
O=C1CC(c2ccco2)CC(O)=C1C=Nc1ccc(Br)cc1 (stereo not given)	n	x	n	n	n	n
Cc1cc(C(=O)CSc2nc3ccccc3[nH]2)c(C)n1C	71	n	n	n	n	n
CC(C)(C)NS(=O)(=O)c1ccc(NC(=O)C(Sc2ccccc2)c2ccccc2)cc1 (stereo not given)	n	n	n	n	n	56
Cc1ccc2c(CC(=O)Nc3sccc3C(N)=O)coc2c1	84	n	n	n	n	n
CCN(CC)c1nc(C=Cc2ccc(N(C)C)cc2)c2nccnc2n1	x	n	x	x	n	x
Cc1cccc(N2CCN(C(=O)CCCn3c(=S)[nH]c4cc5c(cc4c3=O)OCO5)CC2)c1C	n	n	n	n	n	57
O=C(N/N=C/c1c(O)ccc2ccccc12)c1cccc(C(F)(F)F)c1	n	n	n	90.6	n	56.5
COc1c(C)cc(C(=O)C2CCCN(Cc3ccc(Oc4ncccn4)cc3)C2)cc1C (stereo not given)	n	n	n	n	n	n
Cc1cn([C@H]2C[C@H](O)[C@@H](CNC(=O)CNC(=O)CN)O2)c(=O)[nH]c1=O	x	n	x	x	n	x
NC(=O)c1ncn([C@@H]2O[C@H](C(=O)N[C@H](Cc3c[nH]c4ccccc34)C(=O)NCC(=O)N3CCCCC3)[C@@H](O)[C@H]2O)n1	x	n	x	x	x	x
COc1ccccc1C(CNC(=O)CNC(=O)c1cccc(Cl)c1)N1CCCC1 (stereo not given)	x	n	n	n	n	x
CS(=O)(=O)c1ccc(C(=O)OCc2nnc(-c3ccccc3)o2)cc1[N+](=O)[O-]	225.1	n	n	n	n	75.7
Cc1sc2ncnc(N/N=C/c3cccc(O)c3)c2c1C	x	n	n	n	n	n
O=C(NCc1ccccc1)c1nc(S(=O)(=O)Cc2ccccc2)ncc1Cl	147	n	n	n	n	n
SMILES	HSF1 activator	CaV13 ICDI inh	PvdQ inh	PfHsp90 set2	Glyco luc inh	T cruzi repl
C=Cn1cc(CNC[C@H]2O[C@@H](n3ccc(N)nc3=O)[C@H](O)[C@@H]2O)c(C)n1	x	n	x	x	n	x
Oc1cnc2ccccc2c1CN1CCOCC1	n	n	n	n	n	n
COC(=O)C1=C(C)N(Cc2ccccc2C(F)(F)F)C(=NCc2ccc(OC)cc2)NC1CCc1ccccc1 (stereo not given)	x	n	x	x	x	x
Cc1ccc(CNC(=O)[C@H](C)N2C(=O)N3CCc4c([nH]c5ccccc45)[C@@]3(C)C2=O)cc1	97	x	n	n	n	n
Cc1ccc(C(=O)N(Cc2cccnc2)Cc2cc3cc(C)ccc3n3nnnc23)cc1	n	n	n	n	n	66.7
N#Cc1ccc(NC(=O)Nc2ccc(Cl)cc2)cc1	n	n	n	n	n	71
O=C(O)CCCCCN1C(=O)CSC1=S	n	n	n	n	n	n
c1csc(-c2cnc3ccccc3n2)c1	53	n	n	n	n	n
